Experiments:
[1] = system: Mus musculus; assay: In vivo antitumor activity against P388 leukemia cells (ip)in mice and maximal increase in life span calculated as (T/C-1)*100 at the optimal dose of 2.5 mg/kg (%ILS max of mitomycin C at the optimal dose of 4.0 mg/kg).; type: functional
[2] = system: HeLa; assay: In vitro anticellular activity against HeLa cells.; type: functional, cell-based, Homo sapiens
Method in brief: (§1)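 HeLa S3 cells seeded on day 0, then exposed to drug for 1 h on day 1. Anticellular activity determined by a previously described method and reported as 1 h IC50 in μM.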

[3] = system: Mus musculus; assay: In vivo antitumor activity against P388 leukemia cells (ip)in mice and maximal increase in life span calculated as (T/C-1)*100 at the optimal dose of 5 mg/kg (%ILS max of mitomycin C at the optimal dose of 4.0 mg/kg).; type: functional
[4] = system: Mus musculus; assay: In vivo antitumor activity against P388 leukemia cells (ip)in mice and maximal increase in life span calculated as (T/C-1)*100 at the optimal dose of 13 mg/kg (%ILS max of mitomycin C at the optimal dose of 6.0 mg/kg).; type: functional
[5] = system: Mus musculus; assay: In vivo antitumor activity against P388 leukemia cells (ip)in mice and maximal increase in life span calculated as (T/C-1)*100 at the optimal dose of 3 mg/kg (%ILS max of mitomycin C at the optimal dose of 6.0 mg/kg); type: functional
[6] = system: Mus musculus; assay: In vivo antitumor activity against P388 leukemia cells (ip)in mice and maximal increase in life span calculated as (T/C-1)*100 at the optimal dose of 5 mg/kg (%ILS max of mitomycin C at the optimal dose of 6.0 mg/kg).; type: functional
[7] = system: Mus musculus; assay: In vivo antitumor activity against P388 leukemia cells (ip)in mice and maximal increase in life span calculated as (T/C-1)*100 at the optimal dose of 3.1 mg/kg (%ILS max of mitomycin C at the optimal dose of 4.0 mg/kg).; type: functional
[8] = system: Mus musculus; assay: In vivo antitumor activity against P388 leukemia cells (ip)in mice and maximal increase in life span calculated as (T/C-1)*100 at the optimal dose of 13 mg/kg (%ILS max of mitomycin C at the optimal dose of 4.0 mg/kg).; type: functional
[9] = system: HeLa; assay: The compound was tested in vitro for its anticellular activity against HeLa cells.; type: functional, cell-based; settings: Homo sapiens; method in brief: as §1
[10] = system: Mus musculus; assay: In vivo antitumor activity against P388 leukemia cells (ip)in mice and maximal increase in life span calculated as (T/C-1)*100 at the optimal dose of 0.75 mg/kg (%ILS max of mitomycin C at the optimal dose of 6.0 mg/kg); type: functional
[11] = system: Mus musculus; assay: In vivo antitumor activity against P388 leukemia cells (ip)in mice and maximal increase in life span calculated as (T/C-1)*100 at the optimal dose of 0.39 mg/kg (%ILS max of mitomycin C at the optimal dose of 4.0 mg/kg).; type: functional
[12] = system: Mus musculus; assay: TIn vivo antitumor activity against P388 leukemia cells (ip)in mice and maximal increase in life span calculated as (T/C-1)*100 at the optimal dose of 5 mg/kg (%ILS max of mitomycin C at the optimal dose of 4.0 mg/kg).; type: functional
[13] = system: Mus musculus; assay: In vivo antitumor activity against P388 leukemia cells (ip)in mice and maximal increase in life span calculated as (T/C-1)*100 at the optimal dose of 0.50 mg/kg (%ILS max of mitomycin C at the optimal dose of 6.0 mg/kg); type: functional
[14] = system: Mus musculus; assay: In vivo antitumor activity against P388 leukemia cells (ip)in mice and maximal increase in life span calculated as (T/C-1)*100 at the optimal dose of 2.5 mg/kg (%ILS max of mitomycin C at the optimal dose of 6.0 mg/kg).; type: functional
[15] = system: Mus musculus; assay: In vivo antitumor activity against P388 leukemia cells (ip)in mice and maximal increase in life span calculated as (T/C-1)*100 at the optimal dose of 4.0-6.0 mg/kg; type: functional

Compound: CO[C@@]12[C@H](COC(N)=O)C3=C(C(=O)C(C)C4(OCCO4)C3=O)N1C[C@H]1[C@@H]2N1C (stereo partly specified)
- ILS max [1]: 53%
- IC50 ([2]; Homo sapiens, HeLa): 600 nM

Compound: CC1C(=O)C2=C(C(=O)C13OCCO3)[C@H](COC(N)=O)[C@@]1(O)[C@@H]3[C@H](CN21)N3C (stereo partly specified)
- IC50 ([2]; Homo sapiens, HeLa): 4400 nM
- ILS max [3]: 73%

Compound: CC(=O)OC1=C(C)C2(OCCO2)C(=O)C2=C1N1C[C@H]3[C@H](N3C)[C@]1(O)[C@H]2COC(N)=O (stereo partly specified)
- IC50 ([2]; Homo sapiens, HeLa): 4400 nM
- ILS max [4]: 71%

Compound: CO[C@@]12[C@H](COC(N)=O)C3=C(C(OC(=O)c4ccccc4)=C(C)C4(OCCO4)C3=O)N1C[C@@H]1N[C@@H]12
- ILS max [5]: 71%
- IC50 ([2]; Homo sapiens, HeLa): 540 nM

Compound: CO[C@@]12[C@H](COC(N)=O)C3=C(C(OC(=O)CCC(C)=O)=C(C)C4(OCCO4)C3=O)N1C[C@@H]1N[C@@H]12
- IC50 ([2]; Homo sapiens, HeLa): 590 nM
- ILS max [6]: 80%

Compound: COC1=C(C)C2(OCCO2)C(=O)C2=C1N1C[C@@H]3N[C@@H]3[C@]1(OC)[C@@H]2COC(N)=O
- IC50 ([2]; Homo sapiens, HeLa): 20000 nM
- ILS max [7]: 41%

Compound: CCCCCCCC(=O)OC1=C(C)C2(OCCO2)C(=O)C2=C1N1C[C@@H]3N[C@@H]3[C@]1(OC)[C@@H]2COC(N)=O
- IC50 ([2]; Homo sapiens, HeLa): 360 nM

Compound: CN1[C@H]2[C@@H]1CN1C3=C(C(=O)C4(OCCO4)C(C)(Cl)C3=O)[C@H](COC(N)=O)[C@@]21O (stereo partly specified)
- IC50 ([2]; Homo sapiens, HeLa): 50000 nM
- ILS max [8]: 59%

Compound: CO[C@@]12[C@H](COC(N)=O)C3=C(C(OC(=O)C(C)(C)C)=C(C)C4(OCCO4)C3=O)N1C[C@@H]1N[C@@H]12
- IC50 [9]: 8100 nM

Compound: CCCCCCCCCCCC(=O)OC1=C(C)C2(OCCO2)C(=O)C2=C1N1C[C@@H]3N[C@@H]3[C@]1(OC)[C@@H]2COC(N)=O
- IC50 ([2]; Homo sapiens, HeLa): 94 nM
- ILS max [10]: 67%

Compound: CO[C@@]12[C@H](COC(N)=O)C3=C(C(=O)C(C)C4(OCCO4)C3=O)N1C[C@@H]1N[C@@H]12 (stereo partly specified)
- IC50 ([2]; Homo sapiens, HeLa): 41 nM
- ILS max [11]: 69%

Compound: CO[C@]12[C@@H]3[C@H](CN1C1=C(C(=O)C4(OCCO4)C(C)C1=O)[C@@H]2COC(N)=O)N3C (stereo partly specified)
- IC50 ([2]; Homo sapiens, HeLa): 3100 nM
- ILS max [12]: 80%

Compound: CO[C@@]12[C@H](COC(N)=O)C3=C(C(OC(C)=O)=C(C)C4(OCCO4)C3=O)N1C[C@@H]1N[C@@H]12
- ILS max [13]: 63%
- IC50 ([2]; Homo sapiens, HeLa): 4400 nM

Compound: CCOC(=O)OC1=C(C)C2(OCCO2)C(=O)C2=C1N1C[C@@H]3N[C@@H]3[C@]1(OC)[C@@H]2COC(N)=O
- IC50 [9]: 870 nM

Compound: CO[C@@]12[C@H](COC(N)=O)C3=C(C(=O)C(C)(Cl)C4(OCCO4)C3=O)N1C[C@@H]1N[C@@H]12 (stereo in doubt; 13b)
- ILS max [14]: 60%
- IC50 ([2]; hela): 3200 nM

Compound: CO[C@@]12[C@H](COC(N)=O)C3=C(C(=O)C(C)(Cl)C4(OCCO4)C3=O)N1C[C@@H]1N[C@@H]12 (stereo in doubt; 13c)
- ILS max [14]: 73%
- IC50 ([2]; hela): 590 nM

Compound: CO[C@@]12[C@H](COC(N)=O)C3=C(C(=O)C(C)=C(N)C3=O)N1C[C@@H]1N[C@@H]12 [MITOMYCIN]
- IC50 ([2]; Homo sapiens, HeLa): 810 nM
- ILS max [15]: 52%
